Values after ≈ are worked out from the molar mass of the structure shown.
How the values were obtained:
[1] = tested on: Mycobacterium tuberculosis; assay: Antimicrobial activity against Mycobacterium tuberculosis H37Rv ATCC 27294 expressing luciferase reporter gene assessed as growth inhibition at 1 uM after 6 days by luminometry relative to control; type: functional; details: H37Rv ATCC 27294, 144 h, read-out: GI
Outline: (§1)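 Single-concentration screen of the luminescent H37Rv reporter strain in 7H9-10% FCS, inoculated at 50,000 RLU/ml, 6 days at 37 °C. Luminescence was read after n-decanal addition. Percent inhibition is versus the untreated culture, as the mean of triplicate cultures.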

[2] = tested on: Mycobacterium tuberculosis; assay: Antimicrobial activity against Mycobacterium tuberculosis H37Rv ATCC 27294 expressing luciferase reporter gene assessed as growth inhibition at 0.1 uM after 6 days by luminometry relative to control; type: functional; details: H37Rv ATCC 27294, 144 h, read-out: GI; outline: as §1
[3] = tested on: Mycobacterium tuberculosis; assay: Antimicrobial activity against Mycobacterium tuberculosis H37Rv ATCC 27294 expressing luciferase reporter gene assessed as growth inhibition at 10 uM after 6 days by luminometry relative to control; type: functional; details: H37Rv ATCC 27294, 144 h, read-out: GI; outline: as §1
[4] = tested on: Mycobacterium tuberculosis; assay: Antimicrobial activity against Mycobacterium tuberculosis H37Rv ATCC 27294 expressing luciferase reporter gene infected in mouse J774 macrophages assessed as intracellular growth inhibition at 1 uM after 4 days by luminometry relative to untreated control; type: functional; details: H37Rv ATCC 27294, J774, 96 h, read-out: GI
Outline: (§2)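 J774.A1 murine macrophages were seeded at 40,000 cells/well, recovered overnight and infected with luminescent H37Rv. From 24 h post-infection, cells were treated for 4 days in DMEM with penicillin and fungizone, without gentamicin. Growth was read by luminescence after 1% n-decanal and expressed as percent inhibition versus untreated, in triplicate. Macrophage viability was checked by trypan blue.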

[5] = tested on: Mycobacterium tuberculosis; assay: Antimicrobial activity against Mycobacterium tuberculosis H37Rv ATCC 27294 expressing luciferase reporter gene assessed as growth inhibition after 6 days by luminometry; type: functional; details: H37Rv ATCC 27294, 144 h
Outline: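 Luminescent H37Rv (pSMT1, V. harveyi luciferase) was declumped by filtration, adjusted to 50,000 RLU/ml in 7H9-10% FCS, and exposed to serial compound dilutions in triplicate for 6 days at 37 °C. Light was read for 10 s after adding 1% n-decanal. GI50 is the concentration giving 50% growth reduction versus untreated culture.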

[6] = Antimicrobial activity against Mycobacterium avium subsp. avium ATCC 19698 expressing luciferase reporter gene assessed as growth inhibition after 6 days by luminometry; type: functional; details: ATCC 19698, 144 h
[7] = tested on: Mycobacterium avium subsp. paratuberculosis; assay: Antimicrobial activity against Mycobacterium avium subsp. paratuberculosis ATCC 15769 expressing luciferase reporter gene assessed as growth inhibition after 6 days by luminometry; type: functional; details: ATCC 15769, 144 h
Mycobacterium ulcerans = assay: Antimicrobial activity against Mycobacterium ulcerans 1615 expressing luciferase reporter gene assessed as growth inhibition after 6 days by luminometry; type: functional; details: Mycobacterium ulcerans, 1615, 144 h
Outline: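 Luminescent M. ulcerans 1615 carrying pSMT1 luciferase plasmid, grown at 32 °C in 7H9 with 10% OADC and 0.2% glycerol. Serial dilutions from 10 mM DMSO stocks in 7H9 + 10% FCS; bacteria dosed at 50,000 RLU/ml, triplicate wells. After 6 days, light read over 10 s following 1% n-decanal in ethanol. GI50 taken at 50% growth reduction versus untreated culture.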

[8] = tested on: Mycobacterium tuberculosis; assay: Antimicrobial activity against Mycobacterium tuberculosis H37Rv ATCC 27294 expressing luciferase reporter gene infected in mouse J774 macrophages assessed as intracellular growth inhibition at 0.5 uM after 4 days by luminometry relative to untreated control; type: functional; details: H37Rv ATCC 27294, J774, 96 h, read-out: GI; outline: as §2
[9] = Therapeutic index, ratio of IC50 for human HepG2/C3A cells to GI50 for Mycobacterium tuberculosis H37Rv ATCC 27294; type: cell-based; details: read-out: TI
Outline: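 TI is NI50/GI50. NI50 came from a neutral red uptake assay in C3A hepatocytes (40,000 cells/well, 24 h exposure at 37 °C, 3 h dye, OD 530 nm with 620 nm reference): the concentration reducing dye uptake by 50%. GI50 came from the 6-day luminescent H37Rv assay.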

[10] = Cytotoxicity against human HepG2/C3A cells after 24 hrs by neutral red dye uptake assay; type: cell-based
[11] = tested on: Mycobacterium tuberculosis; assay: Antimicrobial activity against Mycobacterium tuberculosis H37Rv ATCC 27294 expressing luciferase reporter gene infected in mouse J774 macrophages assessed as intracellular growth inhibition at 2 uM after 4 days by luminometry relative to untreated control; type: functional; details: H37Rv ATCC 27294, J774, 96 h, read-out: GI; outline: as §2
[12] = tested on: Mycobacterium tuberculosis; assay: Antimicrobial activity against Mycobacterium tuberculosis H37Rv ATCC 27294 expressing luciferase reporter gene assessed as reduction in bacterial count after 6 days by luminometry; type: functional; details: H37Rv ATCC 27294, 144 h
Outline: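 MIC by serial dilution in the 6-day luminescent H37Rv assay (7H9-10% FCS, 50,000 RLU/ml inoculum, triplicate wells, n-decanal read-out). MIC is the concentration giving at least one log10 reduction in signal versus the untreated control.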

[13] = tested on: Mycobacterium intracellulare; assay: Antimicrobial activity against Mycobacterium intracellulare; type: functional

| Structure (SMILES) | inhibition of growth at 1 µM [1] [%] | inhibition of growth at 0.1 µM [2] [%] | inhibition of growth at 10 µM [3] [%] | inhibition of growth at 1 µM [4] [%] | GI50 [5] [nM] | GI50 [6] [µM] | GI50 [7] [µM] | GI50 (Mycobacterium ulcerans) [µM] | inhibition of growth at 0.5 µM [8] [%] | selectivity ratio [9] | IC50 [10] [µM] | inhibition of growth at 2 µM [11] [%] | MIC90 [12] [µM] | MIC [13] [µg/mL] |
| --- | --- | --- | --- | --- | --- | --- | --- | --- | --- | --- | --- | --- | --- | --- |
| COc1ccc(OC)c(-c2cc3c(c(/C=C/N(C)C)n2)C(=O)c2ccccc2C3=O)c1 | 47 | 35 | 87 | – | – | – | – | – | – | – | – | – | – | – |
| CN(C)/C=C/c1cncc2c1C(=O)c1ccccc1C2=O | 17 | < 10 | 53 | – | – | – | – | – | – | – | – | – | – | – |
| COc1ccc(OC)c(-c2cc3c4c(nccc4n2)-c2ccccc2C3=O)c1 | 75 | 39 | 87 | – | – | – | – | – | – | – | – | – | – | – |
| Cc1ccc(-c2cc3c(c(C)n2)C(=O)c2ccccc2C3=O)cc1 | 63 | 54 | 99 | – | – | – | – | – | – | – | – | – | – | – |
| Cc1ccc(-c2cc3c(c(/C=C/N(C)C)n2)C(=O)c2ccccc2C3=O)cc1 | 100 | 39 | 100 | 36.2 | 690 | 3.69 | 4.83 | 8.59 | 15.9 | 40.4 | 27.9 | 48.7 | 1.5 (≈ 0.553 µg/mL) | – |
| CN(C)/C=C/c1nc(-c2ccc(Cl)cc2)cc2c1C(=O)c1ccccc1C2=O | 91 | 34 | 100 | 35.6 | 550 | 3.88 | 3.95 | 7.69 | 19.8 | 34.2 | 18.8 | 54.4 | 1.1 (≈ 0.428 µg/mL) | – |
| CN(C)/C=C/c1nc(C(C)(C)C)cc2c1C(=O)c1ccccc1C2=O | 53 | 21 | 73 | – | – | – | – | – | – | – | – | – | – | – |
| CCc1ccnc2c1C(=O)c1ccccc1C2=O | – | – | – | – | – | – | – | – | – | – | – | – | – | 12.5 (≈ 52.7 µM) |
| NNC(=O)c1ccncc1 [ISONIAZID] | 100 | 99 | 100 | 92.8 | 10 | – | – | – | 76.4 | – | – | 97.3 | 0.09 (≈ 0.0123 µg/mL) | – |
| Cc1nccc2c1C(=O)c1ccccc1C2=O | 22 | 10 | 58 | – | – | – | – | – | – | – | – | – | – | – |
| O=C1c2ccccc2-c2nccc3nc(-c4ccc(F)cc4)cc1c23 | 100 | 53 | 100 | 30.2 | 690 | 3.98 | 3.56 | 9.23 | 15.3 | > 72.4 | > 50 | 65.5 | 1.5 (≈ 0.489 µg/mL) | – |
| Cc1cncc2c1C(=O)c1ccccc1C2=O | 11 | < 10 | 48 | – | – | – | – | – | – | – | – | – | – | – |
| COc1ccc(OC)c(-c2cc3c(c(C)n2)C(=O)c2ccccc2C3=O)c1 | 35 | < 10 | 86 | – | – | – | – | – | – | – | – | – | – | – |
| O=C1c2ccccc2-c2nccc3cncc1c23 | 25 | 11 | 62 | – | – | – | – | – | – | – | – | – | – | – |
| Cc1nc(C(C)C)cc2c1C(=O)c1ccccc1C2=O | 24 | < 10 | 54 | – | – | – | – | – | – | – | – | – | – | – |
| COc1ccc(-c2cc3c(c(C)n2)C(=O)c2ccccc2C3=O)cc1 | 70 | 32 | 100 | – | – | – | – | – | – | – | – | – | – | – |

From ChEMBL document CHEMBL2434878, “Synthesis and antimycobacterial activity of analogues of the bioactive natural products sampangine and cleistopholine” (Eur J Med Chem, 2013)
